Measurements: ChEMBL document CHEMBL2331191, “Design and synthesis of novel 1,2,3-triazole-dithiocarbamate hybrids as potential anticancer agents” (Eur J Med Chem, 2013)

Experiments:
Assay type in all cases: functional, cell-based
[1] = Cytotoxicity against human EC109 cells assessed as growth inhibition after 72 hrs by MTT assay; settings: ECa-109, 72 h
Procedure, shortened: (§1)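 Exponentially growing cells were seeded at 5×10^3 per well and held 24 h at 37 °C. Medium was then replaced with fresh medium containing a range of concentrations, and cells were exposed for 72 h. MTT (5 mg/mL) was added for 4 h at 37 °C, formazan was dissolved in DMSO and A570 was read. Triplicate wells per concentration, three experiments. IC50 was taken from dose–response curves of inhibition ratio.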

MGC-803 = experiment: Cytotoxicity against human MGC803 cells assessed as growth inhibition after 72 hrs by MTT assay; settings: MGC-803, 72 h; procedure, shortened: as §1
MCF7 = experiment: Cytotoxicity against human MCF7 cells assessed as growth inhibition after 72 hrs by MTT assay; settings: MCF7, 72 h; procedure, shortened: as §1
PC-3 = experiment: Cytotoxicity against human PC3 cells assessed as growth inhibition after 72 hrs by MTT assay; settings: PC-3, 72 h; procedure, shortened: as §1

Structure (SMILES) | IC50 [1] | IC50 (MGC-803) | IC50 (MCF7) | IC50 (PC-3)
Cc1ccc(Cn2cc(CSC(=S)N3CCNCC3)nn2)cc1 | > 128 µM | 64.3 µM | 53.2 µM | 19.8 µM
COc1cc(Cn2cc(CSC(=S)N3CCNCC3)nn2)cc(OC)c1OC | > 128 µM |  |  | > 128 µM
CC(C)(C)OC(=O)N1CCN(C(=S)SCc2cn(-c3ccccc3F)nn2)CC1 | > 128 µM | 119 µM | 89.6 µM | > 128 µM
COc1ccc(Cn2cc(CSC(=S)N3CCN(C(=O)OCc4ccccc4)CC3)nn2)cc1 | 58.3 µM | 23.8 µM | 30.5 µM | > 128 µM
O=C(OCc1ccccc1)N1CCN(C(=S)SCc2cn(Cc3ccc(Cl)c(Cl)c3)nn2)CC1 | 29.4 µM | 7.14 µM | 10.6 µM | > 128 µM
COc1ccc(Cn2cc(CSC(=S)N3CCNCC3)nn2)cc1 | > 128 µM |  |  | > 128 µM
O=C(OCc1ccccc1)N1CCN(C(=S)SCc2cn(Cc3ccc(F)cc3)nn2)CC1 | 32 µM | 17.6 µM | 10.3 µM | > 128 µM
CC(C)(C)OC(=O)N1CCN(C(=S)SCc2cn(CCOc3ccc4ccc(=O)oc4c3)nn2)CC1 | > 128 µM | 67 µM | 79.8 µM | > 128 µM
S=C(SCc1cn(Cc2ccc(Cl)cc2)nn1)N1CCNCC1 | > 128 µM |  |  | > 128 µM
CC(C)(C)OC(=O)N1CCN(C(=S)SCc2cn(Cc3ccc(Cl)cc3)nn2)CC1 | > 128 µM | 9.79 µM | 2.96 µM | > 128 µM
CC(C)(C)OC(=O)N1CCN(C(=S)SCc2cn(Cc3ccccc3F)nn2)CC1 | 2.44 µM |  | 5.67 µM | 11.6 µM
Cc1ccc(Cn2cc(CSC(=S)N3CCN(C(=O)OCc4ccccc4)CC3)nn2)cc1 | 32.6 µM | 9.37 µM | 37.8 µM | > 128 µM
CC(C)(C)OC(=O)N1CCN(C(=S)SCc2cn(Cc3ccc(Cl)c(Cl)c3)nn2)CC1 | > 128 µM | 33.7 µM | 19.1 µM | > 128 µM
O=C(OCc1ccccc1)N1CCN(C(=S)SCc2cn(Cc3ccccc3F)nn2)CC1 | 27 µM | 5.06 µM | 7.95 µM | 68.3 µM
S=C(SCc1cn(Cc2ccccc2Cl)nn1)N1CCNCC1 | > 128 µM | 45.2 µM | 38.9 µM | 
Cc1ccc(-n2cc(CSC(=S)N3CCN(C(=O)OC(C)(C)C)CC3)nn2)cc1 | 114 µM | 48.3 µM | 74.2 µM | > 128 µM
CC(C)(C)OC(=O)N1CCN(C(=S)SCc2cn(Cc3cc(=O)oc4cc(O)ccc34)nn2)CC1 | > 128 µM | 4.96 µM | 10.4 µM | 36.8 µM
CC(C)(C)OC(=O)N1CCN(C(=S)SCc2cn(-c3cccc(C(F)(F)F)c3)nn2)CC1 | 69.3 µM | 66.8 µM | 80.4 µM | > 128 µM
CC(C)(C)OC(=O)N1CCN(C(=S)SCc2cn(Cc3ccc(F)cc3)nn2)CC1 | 58.9 µM | 1.93 µM | 3.34 µM | > 128 µM
O=C(OCc1ccccc1)N1CCN(C(=S)SCc2cn(Cc3ccc(Cl)cc3)nn2)CC1 | > 128 µM | 31.3 µM | 27.5 µM | > 128 µM
COc1cc(Cn2cc(CSC(=S)N3CCN(C(=O)OCc4ccccc4)CC3)nn2)cc(OC)c1OC | > 128 µM | 10.9 µM | > 128 µM | > 128 µM
Fc1ccccc1Cn1cc(CSC(=S)N2CCNCC2)nn1 | > 128 µM | 19.4 µM | 33.2 µM | 56.2 µM
COc1cc(Cn2cc(CSC(=S)N3CCN(C(=O)OC(C)(C)C)CC3)nn2)cc(OC)c1OC | 44.4 µM | 27.3 µM | 22.7 µM | > 128 µM
O=c1[nH]cc(F)c(=O)[nH]1 [FLUOROURACIL] | 3.34 µM | 7.01 µM |  | 27.1 µM
S=C(SCc1cn(Cc2ccc(Cl)c(Cl)c2)nn1)N1CCNCC1 | > 128 µM |  |  | 
